Molecules are shown by their SMILES.

Data set [1] deals with SARS-CoV-2. The data set is described as follows: Antiviral activity against SARS-CoV-2 Wuhan-HU-1 infected African green monkey Vero E6 cells assessed as reduction in N-protein expression at 0.55 to 15 uM by indirect immunofluorescence assay. The following applies: Severe acute respiratory syndrome coronavirus 2, dose 0.55-15 µM, DDE = dose-dependent effect. The class given is functional, organism-based.

The target in the next data set is Spike glycoprotein (Severe acute respiratory syndrome coronavirus 2, UniProt P0DTC2). The data set is described as follows: Binding affinity to SARS-CoV-2 Spike trimer protein by SPR analysis. Summed up:
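Compound photo-crosslinked onto the chip; recombinant S-trimer injected at a series of concentrations in PBST (0.1% Tween 20, pH 7.4). Run at 4 °C, 600 s association, 360 s dissociation, 0.5 µL/s flow. Chip regenerated with glycine-HCl pH 2.0; KD from the SPR signals.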

The nature of data set [2]: Cytotoxicity against human HEK293T cells overexpressing human ACE2 assessed as inhibition of cell growth incubated for 48 hrs by MTT assay. It is filed as toxicity, cell-based, HEK-293T. Summed up: (§1)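 Monolayers of 293T-ACE2 or Vero E6 cells in DMEM with 10% FBS were PBS-rinsed and exposed to compounds for 48 h. MTT 0.5 mg/mL was then added for 4 h at 37 °C, formazan dissolved in DMSO, and absorbance read at 570 nm.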

In data set [3] the test system is SARS-CoV-2. The data set is described as follows: Antiviral activity against pseudovirus SARS-CoV-2 spike protein expressed in human HEK293T cells assessed as inhibition of spike protein S2 subunit mediated membrane fusion in African green monkey Vero E6 cells at 2.5 to 20 uM incubated for 0.5 hr and measured after 24 hrs by inverted fluorescence microscopy. The note with it: Severe acute respiratory syndrome coronavirus 2, dose 2.5-20 µM, time 24.5 hrs, DDE = dose-dependent effect. It is filed as functional, organism-based. Summed up: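 Effector HEK-293T cells were transfected with GFP/SARS-CoV-2 S plasmid, or an EGFP-only vector as control. They were treated with or without graded compound for 30 min, then overlaid on Vero-E6 target cells seeded 6 h before. After 24 h, three random fields were imaged by inverted fluorescence microscopy.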

The nature of data set [4]: Selectivity index, ratio of CC50 for cytotoxicity against African green monkey Vero E6 cells to EC50 for antiviral activity against SARS-CoV-2 Wuhan-Hu-1 infected African green monkey Vero E6 cells. The note with it: read-out: Ratio CC50/EC50. It is filed as toxicity, cell-based, Vero C1008.
The test system of data set [5] is SARS-CoV-2. As to the kind of experiment: Antiviral activity against SARS-CoV-2 Wuhan-HU-1 infected African green monkey Vero E6 cells preincubated for 1 hrs followed by incubation with virus 1 hr and measured after 24 hrs by fluorescence assay. The class given is functional, organism-based. The following applies: Severe acute respiratory syndrome coronavirus 2, Wuhan-HU-1, Vero C1008.

A short description of data set [6]: Cytotoxicity against African green monkey Vero E6 cells assessed as inhibition of cell growth incubated for 48 hrs by MTT assay. The class given is toxicity, cell-based, Vero C1008. The note with it: chlorocebus sabaeus. The method in brief: as §1

Turning to `COc1cccc(OC)c1NC(=O)[C@]12CC[C@@H](C)[C@H](C)[C@H]1C1=CC[C@@H]3[C@@]4(C)CC[C@H](O[C@@H]5O[C@H](CO)[C@@H](O[C@@H]6O[C@@H](C)[C@H](O)[C@@H](O)[C@H]6O)[C@H](O)[C@H]5O[C@@H]5O[C@@H](C)[C@H](O)[C@@H](O)[C@H]5O)C(C)(C)[C@@H]4CC[C@@]3(C)[C@]1(C)CC2`, the Activity result in the data set on SARS-CoV-2 [1] was “Dde”. In addition, on Spike glycoprotein, the Kd came to 0.78 µM. Also, the cytotoxic concentration (CC50) at 48 h in data set [2] and in data set [6] was greater than 100 µM throughout. Besides, in the data set on SARS-CoV-2 [3], the inhibition result was “Dde”. Besides, the selectivity ratio in data set [4] was greater than 48.8. For the same molecule, the EC50 with SARS-CoV-2 [5] came to 2.05 µM.
As to `COc1ccc(CNC(=O)[C@]23CC[C@@H](C)[C@H](C)[C@H]2C2=CC[C@@H]4[C@@]5(C)CC[C@H](O[C@@H]6O[C@H](CO)[C@@H](O[C@@H]7O[C@@H](C)[C@H](O)[C@@H](O)[C@H]7O)[C@H](O)[C@H]6O[C@@H]6O[C@@H](C)[C@H](O)[C@@H](O)[C@H]6O)C(C)(C)[C@@H]5CC[C@@]4(C)[C@]2(C)CC3)cc1`, in data set [2], the CC50 at 48 h was greater than 100 µM.
In the case of `COc1ccccc1NC(=O)[C@]12CC[C@@H](C)[C@H](C)[C@H]1C1=CC[C@@H]3[C@@]4(C)CC[C@H](O[C@@H]5O[C@H](CO)[C@@H](O[C@@H]6O[C@@H](C)[C@H](O)[C@@H](O)[C@H]6O)[C@H](O)[C@H]5O[C@@H]5O[C@@H](C)[C@H](O)[C@@H](O)[C@H]5O)C(C)(C)[C@@H]4CC[C@@]3(C)[C@]1(C)CC2`, the Kd at Spike glycoprotein came out at 13.9 µM. The CC50 at 48 h in data set [2] is 43.3 µM; in data set [6] it was greater than 100 µM. Moreover, the selectivity ratio in data set [4] was greater than 42. In the data set on SARS-CoV-2 [5], this molecule registered an EC50 of 2.38 µM.
For the molecule `C[C@H]1[C@H](C)CC[C@]2(C(=O)NCc3ccccc3)CC[C@]3(C)C(=CC[C@@H]4[C@@]5(C)CC[C@H](O[C@@H]6O[C@H](CO)[C@@H](O[C@@H]7O[C@@H](C)[C@H](O)[C@@H](O)[C@H]7O)[C@H](O)[C@H]6O[C@@H]6O[C@@H](C)[C@H](O)[C@@H](O)[C@H]6O)C(C)(C)[C@@H]5CC[C@]43C)[C@H]12`, the CC50 at 48 h in data set [2] was greater than 100 µM.

The values above are taken from ChEMBL document CHEMBL5113397, “Identification, optimization, and biological evaluation of 3-O-β-chacotriosyl ursolic acid derivatives as novel SARS-CoV-2 entry inhibitors by targeting the prefusion state of spike protein” (Eur J Med Chem, 2022).
